Measured values as given in ChEMBL document CHEMBL5252636, “Host-guest binding of tetracationic cyclophanes to photodynamic agents inhibits posttreatment phototoxicity and maintains antitumour efficacy” (RSC Med Chem, 2023).
Activity calls are given as the source filed them. No cut-off for these calls is given here.

Columns and labels:
[1] = Water solubility of compound; assay type: physicochemical
[2] = Phototoxicity in laser irradiated BALB/c mouse implanted with mouse B16-F10 cells at 2 mg/kg, followed by sunlight irradiation for 24 hr; settings: in vivo, 96 h
[3] = Phototoxicity in laser irradiated BALB/c mouse implanted with mouse B16-F10 cells assessed as epidermal thickening at 4 mg/kg, sc administered for 3 days followed by sunlight irradiation for 0.5 hr and […] by H and E staining based analysis; assay type: toxicity, organism-based; settings: in vivo, iv, in the assay text read “iv administered” for “sc administered”
Procedure, shortened: (§1)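 Female nude BALB/c mice, 7–8 weeks old, received 1×10^5 B16F10 cells s.c. on the right front back (n=8). At ~20 mm³, mice got Photofrin 4.0 mg/kg i.v. and were kept dark for 24 h. Tumours were then lit with a 635 nm laser (145 mW/cm², 7 min), followed within 30 min by compound 4.0 mg/kg i.v. On day 3 came a solar simulator (100 mW/cm², 30 min). Tumour volume (L×W²/2) was measured daily, skin imaged every 2 days, and H&E done on day 13.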

[4] = Hemolytic activity in human RBC assessed as hemolysis up to 100 microg/ml measured after 1 hr; assay type: toxicity, cell-based, Erythrocyte; settings: red blood cells, up to 100 µg/mL, read-out: Activity
Procedure, shortened: (§2)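 Erythrocytes from Sprague Dawley rat or human O-type were used as a 5% (v/v) suspension in normal saline. They were incubated with compound (final 0–100 µg/mL) at 37 °C for 1 h, then centrifuged at 3000 rpm for 10 min at 4 °C. Hemoglobin in the supernatant was read at 545 nm. Saline served as 0% and deionized water as 100% hemolysis.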

[5] = Phototoxicity in laser irradiated BALB/c mouse implanted with mouse B16-F10 cells assessed as hair follicle enlargement at 4 mg/kg, sc administered for 3 days followed by sunlight irradiation for 0.5 hr and […] by H and E staining based analysis; assay type: toxicity, organism-based; settings: in vivo, iv, in the assay text read “iv administered” for “sc administered”; procedure, shortened: as §1
B16-F10 [6] = assay: Antitumor activity against mouse B16-F10 cells implanted BALB/c mouse assessed as increase in tumor cell apoptosis at 4 mg/kg, iv by tunel staining based immunohistochemical analysis
[7] = Phototoxicity in laser irradiated BALB/c mouse implanted with mouse B16-F10 cells assessed as pathological changes in lung at 4 mg/kg, followed by sunlight irradiation for 0.5 hr and measured on day 3 by H and E staining based analysis; settings: in vivo
[8] = Phototoxicity in laser irradiated BALB/c mouse implanted with mouse B16-F10 cells assessed as pathological changes in kidney at 4 mg/kg, sc administered for 3 days followed by sunlight irradiation for 0.5 hr and […] by H and E staining based analysis; assay type: toxicity, organism-based; settings: in vivo, iv, in the assay text read “iv administered” for “sc administered”; procedure, shortened: as §1
[9] = Phototoxicity in laser irradiated BALB/c mouse implanted with mouse B16-F10 cells assessed as pathological changes in skin at 4 mg/kg, followed by sunlight irradiation for 0.5 hr and measured on day 3 by H and E staining based analysis; settings: in vivo
H9c2 = assay: Cytotoxicity against rat H9c2 cells assessed as reduction in cell viability up to 100 microg/ml incubated for 24 hrs by MTT assay; assay type: toxicity, cell-based; settings: h9c2, 24 h, up to 100 µg/mL, in the assay text read “CCK-8 assay” for “MTT assay”
Procedure, shortened: (§3)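 CCK-8 viability assay. H9C2 cells were grown in DMEM with 10% FBS, and L02 cells in 1640 medium with 20% FBS, both at 37 °C in 5% CO₂. Cells were seeded at 1×10^4 per well, allowed to adhere for 24 h, then exposed to 0–100 µg/mL for 24 h. CCK-8 was added for 1 h and A450 read. Viability is expressed as % of untreated cells; six independent experiments.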

[10] = Hemolytic activity in rat RBC assessed as hemolysis up to 100 microg/ml measured after 1 hr; assay type: toxicity, cell-based, Erythrocyte; settings: red blood cells, up to 100 µg/mL, read-out: Activity; procedure, shortened: as §2
[11] = Phototoxicity in laser irradiated BALB/c mouse implanted with mouse B16-F10 cells assessed as increase in tumor volume at 4 mg/kg, followed by sunlight irradiation for 0.5 hr and measured on day 13; settings: in vivo, 312 h
[12] = Phototoxicity in laser irradiated BALB/c mouse implanted with mouse B16-F10 cells at 2 mg/kg, followed by sunlight irradiation for 24 hr in presence of dopamine; settings: in vivo, 96 h
B16-F10 [13] = assay: Antitumor activity against mouse B16-F10 cells implanted BALB/c mouse assessed as reduction in size at 4 mg/kg
[14] = Phototoxicity in laser irradiated BALB/c mouse implanted with mouse B16-F10 cells assessed as skin injury at 4 mg/kg, followed by sunlight irradiation for 0.5 hr and measured on day 11; settings: in vivo, 264 h
L02 = assay: Cytotoxicity against human L02 cells assessed as reduction in cell viability up to 100 microg/ml incubated for 24 hrs by MTT assay; assay type: toxicity, cell-based; settings: l02, 24 h, up to 100 µg/mL, in the assay text read “CCK-8 assay” for “MTT assay”; procedure, shortened: as §3

C[n+]1ccc(-c2cccc3c(-c4cc[n+](C)cc4)cccc23)cc1.[Cl-].[Cl-]
solubility [1]: 20.7 mM

C[n+]1ccc(-c2ccc(-c3cc[n+](C)cc3)c3ccccc23)cc1.[Cl-].[Cl-]
solubility [1]: 13.1 mM

[Cl-].[Cl-].[Cl-].[Cl-].c1cc2ccc1C[n+]1ccc(cc1)-c1ccc3cc(ccc3c1)-c1cc[n+](cc1)Cc1ccc(cc1)C[n+]1ccc(cc1)-c1ccc3cc(ccc3c1)-c1cc[n+](cc1)C2
Activity [2]: Non-Toxic
Activity [3]: Non-Toxic
hemolysis at 1 h [4]: ≤ 5%
Activity [5]: Non-Toxic
Activity (B16-F10 [6]): Active
Activity [7]: 41%
Activity [8]: 66%
Activity [9]: 67%
Activity (H9c2): >= 90%
hemolysis at 1 h [10]: ≤ 5%
Activity [11]: 1344 mm3
Activity [12]: Non-Toxic
Activity (B16-F10 [13]): 26 mm3
Activity [14]: Non-Toxic
Activity (L02): >= 90%

C[n+]1ccc(-c2ccc3cc(-c4cc[n+](C)cc4)ccc3c2)cc1.[Cl-].[Cl-]
solubility [1]: 3.5 mM
